From ChEMBL document CHEMBL3627623, “Catecholic amides as potential selective phosphodiesterase 4D inhibitors: Design, synthesis, pharmacological evaluation and structure-activity relationships” (Bioorg Med Chem, 2015)
Blank lines part the entries; values can stand above or below the compound they belong to.

Assays:
Phosphodiesterase 4 = Phosphodiesterase 4 (Homo sapiens, UniProt P27815+Q08499+Q07343+Q08493); assay: Inhibition of core catalytic domains of human PDE4 using AM-Cyclic-3',5'-AMP after 60 mins by fluorescence polarization assay; format: protein assay
[1] = biological target: Dual specificity calcium/calmodulin-dependent 3',5'-cyclic nucleotide phosphodiesterase 1A (Homo sapiens) (UniProt P54750); assay: Inhibition of human PDE1A using AM-Cyclic-3',5'-AMP at 10 uM after 60 mins by fluorescence polarization assay
Method in brief: (§1)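 Recombinant human PDE isoforms in 40 mM MOPS pH 7.5, 0.5 mM EDTA, 15 mM MgCl2, 0.15 mg/mL BSA, 1 mM DTT, 0.05% Proclin 200. […] Final DMSO 1%; 60 min at 25 °C. Binding agent was added, then 1 h more. Fluorescence polarization read at ex 360/em 480 nm. IC50 or single-concentration % inhibition; mean of two experiments.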

[2] = biological target: cGMP-dependent 3',5'-cyclic phosphodiesterase (Homo sapiens) (UniProt O00408); settings: 10 uM
[3] = biological target: cGMP-inhibited 3',5'-cyclic phosphodiesterase 3B (Homo sapiens) (UniProt Q13370); settings: 10 uM
[4] = biological target: 3',5'-cyclic-AMP phosphodiesterase 4D (Homo sapiens, UniProt Q08499); assay: Inhibition of human full-length PDE4D7 using AM-Cyclic-3',5'-AMP after 60 mins by fluorescence polarization assay
[5] = biological target: Dual 3',5'-cyclic-AMP and -GMP phosphodiesterase 11A (Homo sapiens) (UniProt Q9HCR9); settings: 10 uM
[6] = biological target: 3',5'-cyclic-AMP phosphodiesterase 4B (Homo sapiens, UniProt Q07343); assay: Inhibition of human full-length PDE4B1 using AM-Cyclic-3',5'-AMP after 60 mins by fluorescence polarization assay
[7] = biological target: High affinity 3',5'-cyclic-AMP phosphodiesterase 7A (Homo sapiens) (UniProt Q13946); settings: 10 uM
[8] = biological target: High affinity cAMP-specific and IBMX-insensitive 3',5'-cyclic phosphodiesterase 8A (Homo sapiens) (UniProt O60658); assay: Inhibition of human PDE8A1 using AM-Cyclic-3',5'-AMP at 10 uM after 60 mins by fluorescence polarization assay; method in brief: as §1
[9] = biological target: cGMP-specific 3',5'-cyclic phosphodiesterase (Homo sapiens) (UniProt O76074); assay: Inhibition of human PDE5A using AM-Cyclic-3',5'-AMP at 10 uM after 60 mins by fluorescence polarization assay; method in brief: as §1
[10] = biological target: cAMP and cAMP-inhibited cGMP 3',5'-cyclic phosphodiesterase 10A (Homo sapiens) (UniProt Q9Y233); assay: Inhibition of human PDE10A2 using AM-Cyclic-3',5'-AMP at 10 uM after 60 mins by fluorescence polarization assay; method in brief: as §1
[11] = biological target: High affinity cGMP-specific 3',5'-cyclic phosphodiesterase 9A (Homo sapiens) (UniProt O76083); assay: Inhibition of human PDE9A2 using AM-Cyclic-3',5'-AMP at 10 uM after 60 mins by fluorescence polarization assay; method in brief: as §1
Homo sapiens [12] = species: Homo sapiens; assay: Selectivity ratio of IC50 for human full-length PDE4B1 to IC50 for human full-length PDE4D7
Homo sapiens [13] = species: Homo sapiens; assay: Selectivity ratio of IC50 for PDE4B (unknown origin) to IC50 for PDE4D (unknown origin)
Homo sapiens [14] = species: Homo sapiens; assay: Selectivity ratio of IC50 for PDE4B2 (unknown origin) to IC50 for PDE4D3 (unknown origin)
Homo sapiens [15] = species: Homo sapiens; assay: Selectivity ratio of IC50 for PDE4B1 (unknown origin) to IC50 for PDE4D7 (unknown origin)
Homo sapiens [16] = species: Homo sapiens; assay: Selectivity ratio of IC50 for PDE4B2 (unknown origin) to IC50 for PDE4D4 (unknown origin)

3',5'-cyclic-AMP phosphodiesterase 4B, sequence (Q07343 whole entry): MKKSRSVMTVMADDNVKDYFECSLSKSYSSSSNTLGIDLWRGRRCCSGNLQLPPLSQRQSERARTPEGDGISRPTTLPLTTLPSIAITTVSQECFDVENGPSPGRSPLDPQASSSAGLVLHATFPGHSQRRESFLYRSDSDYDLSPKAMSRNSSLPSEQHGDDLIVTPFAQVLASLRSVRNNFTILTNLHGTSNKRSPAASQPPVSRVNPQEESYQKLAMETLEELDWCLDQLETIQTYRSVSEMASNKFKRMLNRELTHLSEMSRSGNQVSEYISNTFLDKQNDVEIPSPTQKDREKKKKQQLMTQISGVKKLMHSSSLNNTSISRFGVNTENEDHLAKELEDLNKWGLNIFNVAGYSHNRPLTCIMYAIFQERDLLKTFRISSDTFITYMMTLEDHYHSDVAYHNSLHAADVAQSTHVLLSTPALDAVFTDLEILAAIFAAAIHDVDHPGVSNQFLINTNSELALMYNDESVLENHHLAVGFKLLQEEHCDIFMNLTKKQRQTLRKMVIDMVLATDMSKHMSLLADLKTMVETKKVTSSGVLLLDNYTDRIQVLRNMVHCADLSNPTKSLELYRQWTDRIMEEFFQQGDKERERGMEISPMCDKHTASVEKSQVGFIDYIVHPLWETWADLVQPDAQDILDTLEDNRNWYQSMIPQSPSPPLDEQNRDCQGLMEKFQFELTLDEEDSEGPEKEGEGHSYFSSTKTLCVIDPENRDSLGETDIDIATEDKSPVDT
3',5'-cyclic-AMP phosphodiesterase 4D, sequence (Q08499 whole entry): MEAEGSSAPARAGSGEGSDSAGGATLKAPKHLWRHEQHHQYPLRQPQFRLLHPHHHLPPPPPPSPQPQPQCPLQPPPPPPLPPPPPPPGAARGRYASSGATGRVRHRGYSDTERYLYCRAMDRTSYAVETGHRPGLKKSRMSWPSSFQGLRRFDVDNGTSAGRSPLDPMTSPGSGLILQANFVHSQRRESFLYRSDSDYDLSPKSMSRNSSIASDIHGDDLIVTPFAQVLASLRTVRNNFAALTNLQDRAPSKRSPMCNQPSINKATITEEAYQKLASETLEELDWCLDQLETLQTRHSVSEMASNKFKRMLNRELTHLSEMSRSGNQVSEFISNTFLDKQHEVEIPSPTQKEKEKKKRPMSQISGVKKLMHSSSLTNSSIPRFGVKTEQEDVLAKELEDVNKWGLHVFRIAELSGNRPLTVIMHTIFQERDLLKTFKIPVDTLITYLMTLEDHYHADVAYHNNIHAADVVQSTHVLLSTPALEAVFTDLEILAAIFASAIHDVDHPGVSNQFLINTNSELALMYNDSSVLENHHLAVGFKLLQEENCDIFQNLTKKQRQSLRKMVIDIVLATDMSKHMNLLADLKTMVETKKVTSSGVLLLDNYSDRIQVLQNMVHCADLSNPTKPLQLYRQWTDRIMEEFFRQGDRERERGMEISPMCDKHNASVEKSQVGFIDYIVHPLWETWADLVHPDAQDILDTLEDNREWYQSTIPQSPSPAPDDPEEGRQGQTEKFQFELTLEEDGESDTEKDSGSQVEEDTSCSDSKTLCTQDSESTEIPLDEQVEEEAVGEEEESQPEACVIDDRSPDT
High affinity cGMP-specific 3',5'-cyclic phosphodiesterase 9A (Homo sapiens), sequence (O76083 whole entry): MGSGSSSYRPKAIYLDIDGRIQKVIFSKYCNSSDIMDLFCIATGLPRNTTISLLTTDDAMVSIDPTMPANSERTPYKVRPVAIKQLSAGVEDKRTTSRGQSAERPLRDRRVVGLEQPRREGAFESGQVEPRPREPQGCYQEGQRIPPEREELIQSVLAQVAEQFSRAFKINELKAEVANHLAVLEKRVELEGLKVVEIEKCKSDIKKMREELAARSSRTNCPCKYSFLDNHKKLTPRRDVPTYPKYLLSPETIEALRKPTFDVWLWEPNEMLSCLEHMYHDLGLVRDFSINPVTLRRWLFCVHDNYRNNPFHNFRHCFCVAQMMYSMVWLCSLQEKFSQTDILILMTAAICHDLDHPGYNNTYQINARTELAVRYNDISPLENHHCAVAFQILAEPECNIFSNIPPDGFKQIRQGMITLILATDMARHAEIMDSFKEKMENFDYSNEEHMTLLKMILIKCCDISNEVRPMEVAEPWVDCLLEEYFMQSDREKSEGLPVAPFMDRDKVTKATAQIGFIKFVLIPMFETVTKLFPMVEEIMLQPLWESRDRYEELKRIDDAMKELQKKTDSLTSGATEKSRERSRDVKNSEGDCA
cAMP and cAMP-inhibited cGMP 3',5'-cyclic phosphodiesterase 10A (Homo sapiens), sequence (Q9Y233 whole entry): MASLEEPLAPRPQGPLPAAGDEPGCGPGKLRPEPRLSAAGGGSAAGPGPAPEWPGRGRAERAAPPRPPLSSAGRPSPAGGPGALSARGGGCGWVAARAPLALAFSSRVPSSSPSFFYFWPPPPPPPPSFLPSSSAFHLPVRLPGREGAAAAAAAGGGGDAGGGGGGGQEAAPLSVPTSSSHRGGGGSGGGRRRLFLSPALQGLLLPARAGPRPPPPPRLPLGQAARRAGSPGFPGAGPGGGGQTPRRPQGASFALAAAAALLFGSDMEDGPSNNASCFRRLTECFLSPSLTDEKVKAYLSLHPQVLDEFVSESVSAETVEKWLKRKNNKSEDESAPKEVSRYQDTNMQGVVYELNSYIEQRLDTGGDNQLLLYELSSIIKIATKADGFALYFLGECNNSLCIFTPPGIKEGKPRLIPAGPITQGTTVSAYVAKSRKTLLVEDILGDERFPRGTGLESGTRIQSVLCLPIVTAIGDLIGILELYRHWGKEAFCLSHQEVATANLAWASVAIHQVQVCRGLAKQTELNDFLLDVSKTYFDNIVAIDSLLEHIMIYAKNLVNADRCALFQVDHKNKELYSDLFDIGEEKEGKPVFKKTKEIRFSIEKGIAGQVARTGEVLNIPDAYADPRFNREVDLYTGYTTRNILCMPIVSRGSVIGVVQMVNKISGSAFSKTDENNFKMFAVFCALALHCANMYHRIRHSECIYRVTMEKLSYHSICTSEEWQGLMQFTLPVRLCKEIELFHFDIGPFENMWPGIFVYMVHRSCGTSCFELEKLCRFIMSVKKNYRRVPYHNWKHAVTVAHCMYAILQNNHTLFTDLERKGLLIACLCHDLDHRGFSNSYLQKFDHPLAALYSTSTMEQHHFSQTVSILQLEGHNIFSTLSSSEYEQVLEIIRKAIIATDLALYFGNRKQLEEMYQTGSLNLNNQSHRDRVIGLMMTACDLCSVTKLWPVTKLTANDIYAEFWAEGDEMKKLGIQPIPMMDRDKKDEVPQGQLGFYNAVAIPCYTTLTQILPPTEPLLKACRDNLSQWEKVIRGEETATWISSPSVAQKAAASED
cGMP-dependent 3',5'-cyclic phosphodiesterase (Homo sapiens), sequence (O00408 whole entry): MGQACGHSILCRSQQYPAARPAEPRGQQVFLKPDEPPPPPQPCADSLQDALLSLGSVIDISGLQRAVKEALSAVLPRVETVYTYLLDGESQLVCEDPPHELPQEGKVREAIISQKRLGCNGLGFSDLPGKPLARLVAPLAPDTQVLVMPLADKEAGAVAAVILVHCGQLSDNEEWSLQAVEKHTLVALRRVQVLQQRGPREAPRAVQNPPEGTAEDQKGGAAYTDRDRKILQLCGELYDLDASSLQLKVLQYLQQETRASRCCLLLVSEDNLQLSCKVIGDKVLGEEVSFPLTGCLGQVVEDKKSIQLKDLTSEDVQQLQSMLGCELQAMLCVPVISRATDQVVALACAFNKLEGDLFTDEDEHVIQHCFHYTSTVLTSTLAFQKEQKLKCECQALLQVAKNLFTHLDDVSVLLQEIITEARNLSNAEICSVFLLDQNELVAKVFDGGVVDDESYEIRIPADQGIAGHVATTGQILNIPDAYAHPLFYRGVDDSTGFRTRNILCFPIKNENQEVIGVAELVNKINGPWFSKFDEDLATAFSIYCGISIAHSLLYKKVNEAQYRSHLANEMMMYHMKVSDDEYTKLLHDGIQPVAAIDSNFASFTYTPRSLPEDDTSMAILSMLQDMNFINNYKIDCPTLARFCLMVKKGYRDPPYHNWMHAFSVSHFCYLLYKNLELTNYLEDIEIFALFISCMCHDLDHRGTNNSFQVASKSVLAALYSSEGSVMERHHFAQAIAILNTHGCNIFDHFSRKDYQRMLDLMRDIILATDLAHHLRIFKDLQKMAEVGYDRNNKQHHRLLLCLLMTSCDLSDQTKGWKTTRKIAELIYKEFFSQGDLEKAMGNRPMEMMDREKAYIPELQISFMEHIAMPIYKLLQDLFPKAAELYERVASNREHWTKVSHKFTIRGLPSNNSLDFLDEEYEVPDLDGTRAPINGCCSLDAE
Dual 3',5'-cyclic-AMP and -GMP phosphodiesterase 11A (Homo sapiens), sequence (Q9HCR9 whole entry, looked up): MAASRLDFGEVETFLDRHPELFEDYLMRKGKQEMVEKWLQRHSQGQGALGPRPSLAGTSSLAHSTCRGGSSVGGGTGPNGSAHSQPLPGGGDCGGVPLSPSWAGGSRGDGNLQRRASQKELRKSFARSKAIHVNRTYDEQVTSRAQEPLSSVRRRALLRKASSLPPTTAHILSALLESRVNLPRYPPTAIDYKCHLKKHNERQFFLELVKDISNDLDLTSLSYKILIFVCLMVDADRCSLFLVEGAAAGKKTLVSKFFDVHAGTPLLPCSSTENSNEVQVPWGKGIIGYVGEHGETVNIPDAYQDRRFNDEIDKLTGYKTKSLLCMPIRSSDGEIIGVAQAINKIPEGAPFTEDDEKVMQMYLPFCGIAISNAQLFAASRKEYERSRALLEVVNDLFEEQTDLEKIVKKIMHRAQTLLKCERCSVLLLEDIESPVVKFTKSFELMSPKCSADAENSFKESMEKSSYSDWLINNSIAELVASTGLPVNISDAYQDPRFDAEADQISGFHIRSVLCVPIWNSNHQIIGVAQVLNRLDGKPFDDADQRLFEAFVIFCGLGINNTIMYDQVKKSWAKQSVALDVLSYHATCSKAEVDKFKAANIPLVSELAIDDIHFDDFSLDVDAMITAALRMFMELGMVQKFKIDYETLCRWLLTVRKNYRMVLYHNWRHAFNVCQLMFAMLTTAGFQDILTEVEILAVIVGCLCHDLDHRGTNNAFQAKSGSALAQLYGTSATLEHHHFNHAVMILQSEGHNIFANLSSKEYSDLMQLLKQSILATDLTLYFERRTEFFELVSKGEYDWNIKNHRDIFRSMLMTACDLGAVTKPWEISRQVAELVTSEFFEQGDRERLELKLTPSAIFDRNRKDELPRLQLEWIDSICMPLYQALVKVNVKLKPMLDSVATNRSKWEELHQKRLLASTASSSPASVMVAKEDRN

IC50 (Phosphodiesterase 4): 18300 nM
Compound: COc1ccccc1OCCNC(=O)c1ccc(OC)c(OC2CCCC2)c1

IC50 (Phosphodiesterase 4): 1100 nM
inhibition [1]: 11%
inhibition [2]: 2%
inhibition [3]: 2%
IC50 [4]: 94 nM
inhibition [5]: 2%
IC50 [6]: 976 nM
inhibition [7]: 3%
inhibition [8]: 10%
inhibition [9]: 16%
inhibition [10]: 1%
inhibition [11]: 6%
Compound: COc1ccc(CNC(=O)c2ccc(OC(F)F)c(OC3CCCC3)c2)cc1

IC50 (Phosphodiesterase 4): > 100000 nM
Compound: COc1ccc(CNC(=O)c2ccc(OC)c(OC3CCCC3)c2)cc1OC

IC50 (Phosphodiesterase 4): 2100 nM
Compound: O=C(NCc1ccccc1)c1ccc(OC(F)F)c(OCC2CC2)c1

Ratio IC50 (Homo sapiens [12]): 3.2
IC50 (Phosphodiesterase 4): 910 nM
IC50 [4]: 342 nM
IC50 [6]: 1090 nM
Compound: COc1ccc(CNC(=O)c2ccc(OC)c(OCC3CC3)c2)cc1

Ratio IC50 (Homo sapiens [13]): 142
Compound: COc1ccc([C@H](C)NC(=O)c2cccnc2Oc2ccc(F)cc2)cc1

Ratio IC50 (Homo sapiens [14]): 85
Compound: COc1ccc(/C=N/OCC(O)CNN2CC(C)OC(C)C2)cc1OC1CCCC1 (stereo not drawn)

IC50 (Phosphodiesterase 4): 2200 nM
Compound: O=C(NCc1ccccc1)c1ccc(OC(F)F)c(OC2CCCC2)c1

Ratio IC50 (Homo sapiens [12]): 2.8
IC50 (Phosphodiesterase 4): 410 nM
IC50 [4]: 108 nM
IC50 [6]: 301 nM
Compound: COc1ccc(CNC(=O)c2ccc(OC(F)F)c(OCC3CC3)c2)cc1

IC50 (Phosphodiesterase 4): 11100 nM
Compound: COc1ccccc1OCCNC(=O)c1ccc(OC)c(OCC2CC2)c1

Ratio IC50 (Homo sapiens [15]): 54
Compound: COc1ccc(Cc2ccc(NC(N)=O)cc2)cc1-c1cccc(Cl)c1

IC50 (Phosphodiesterase 4): 6900 nM
Compound: COc1ccccc1OCCNC(=O)c1ccc(OC(F)F)c(OCC2CC2)c1

IC50 (Phosphodiesterase 4): > 100000 nM
Compound: COc1ccc(CNC(=O)c2ccc(OC)c(OCC3CC3)c2)cc1OC

IC50 (Phosphodiesterase 4): > 100000 nM
Compound: COc1ccc(CNC(=O)c2ccc(OC(F)F)c(OC3CCCC3)c2)cc1OC

Ratio IC50 (Homo sapiens [12]): 3.6
IC50 (Phosphodiesterase 4): 960 nM
IC50 [4]: 284 nM
IC50 [6]: 1030 nM
Compound: COc1ccc(CNC(=O)c2ccc(OC)c(OC3CCCC3)c2)cc1

IC50 (Phosphodiesterase 4): > 100000 nM
Compound: COc1ccc(CNC(=O)c2ccc(OC(F)F)c(OCC3CC3)c2)cc1OC

Ratio IC50 (Homo sapiens [16]): 13
Compound: COc1ccccc1OCCNc1ccc(=O)n(Cc2ccc(OC)c(-c3cccc(Cl)c3)c2)n1

IC50 (Phosphodiesterase 4): 12400 nM
Compound: COc1ccccc1OCCNC(=O)c1ccc(OC(F)F)c(OC2CCCC2)c1
